According to publication PMC9082043 (RSC Advances, 2018):
Like-named read-outs stand apart in the source and are kept apart here.

Legend:
[1] = test system: HepG2 (human liver cancer cells); experiment: MTT antiproliferative assay, HepG2; format: cell-based; details: read-out: IC50 HepG2
How it was run: (§1)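 MTT assay on HepG2, SK-OV-3, NCI-H460, BEL-7404 and normal HL-7702 cells, with 5-fluorouracil and cisplatin run alongside as positive controls.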

[2] = test system: SK-OV-3 (human ovarian cancer cells); experiment: MTT antiproliferative assay, SK-OV-3; format: cell-based; details: read-out: IC50 SKOV-3
How it was run: as §1

[3] = test system: NCI-H460 (human large cell lung cancer cells); experiment: MTT antiproliferative assay, NCI-H460; format: cell-based; details: read-out: IC50 NCI-H460
How it was run: as §1

[4] = test system: HL-7702 (human liver normal cells); experiment: MTT cytotoxicity assay, HL-7702 normal cells; format: cell-based; details: L02, 48 h, read-out: IC50 HL-7702
How it was run: as §1

[5] = test system: BEL-7404 (human liver cancer cells); experiment: MTT antiproliferative assay, BEL-7404; format: cell-based; details: read-out: IC50 BEL-7404, 48 h, mean ± SD of three experiments
How it was run: as §1

HepG2 xenograft = experiment: In vivo antitumor activity, HepG2 xenograft model; set-up: species or system SPF BALB/c nude mice
How it was run: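 HepG2 xenografts in SPF BALB/c nude mice, randomised into vehicle, low-dose (10 mg kg−1), high-dose (20 mg kg−1) and paclitaxel (5 mg kg−1) groups. All were injected in 5% DMSO/saline (v/v). Tumours were measured twice weekly in two dimensions to give volume, mean ± SD, n = 6. The relative tumour increment rate (T/C, %) was taken at day 41.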

[6] = MTT, 48 h, mean ± SD of three experiments

O=c1[nH]cc(F)c(=O)[nH]1 [5-FU, 5-fluorouracil]
IC50 ([1]; Homo sapiens, HepG2, 48 h): 32 ± 0.56 µM
IC50 ([2]; Homo sapiens, SK-OV-3, 48 h): 26.3 ± 0.57 µM
IC50 ([3]; Homo sapiens, NCI-H460, 48 h): 45.4 ± 0.94 µM
IC50 [4]: 58.7 ± 2.31 µM

N.N.[Cl][Pt][Cl] [Cisplatin, cisplatin]
IC50 [1, 6]: 10.1 ± 0.71 µM
IC50 [2, 6]: 15.6 ± 1.7 µM
IC50 [3, 6]: 20.4 ± 0.5 µM
IC50 [5]: 14.7 ± 0.66 µM

CC(=O)O[C@H]1C(=O)[C@@]2(C)[C@H]([C@H](OC(=O)c3ccccc3)[C@]3(O)C[C@H](OC(=O)[C@H](O)[C@@H](NC(=O)c4ccccc4)c4ccccc4)C(C)=C1C3(C)C)[C@]1(OC(C)=O)CO[C@@H]1C[C@@H]2O [Paclitaxel, paclitaxel]
T/C value (relative tumor increment rate) (HepG2 xenograft; 5 mg kg^−1 dose): 19.0%
effect on tumour volume in mice (HepG2 xenograft; 3a1 10 and 20 mg kg^−1, paclitaxel 5 mg kg^−1, compared with control): significantly inhibited the increase in the tumour volume
